Results reported in ChEMBL document CHEMBL1132628, “Quinuclidine inhibitors of 2,3-oxidosqualene cyclase-lanosterol synthase: optimization from lipid profiles” (J Med Chem, 1999).
pIC50: −log10 of the molar value.

Target: T1, Lanosterol synthase (Rattus norvegicus) (UniProt P48450)
T1 sequence (whole entry): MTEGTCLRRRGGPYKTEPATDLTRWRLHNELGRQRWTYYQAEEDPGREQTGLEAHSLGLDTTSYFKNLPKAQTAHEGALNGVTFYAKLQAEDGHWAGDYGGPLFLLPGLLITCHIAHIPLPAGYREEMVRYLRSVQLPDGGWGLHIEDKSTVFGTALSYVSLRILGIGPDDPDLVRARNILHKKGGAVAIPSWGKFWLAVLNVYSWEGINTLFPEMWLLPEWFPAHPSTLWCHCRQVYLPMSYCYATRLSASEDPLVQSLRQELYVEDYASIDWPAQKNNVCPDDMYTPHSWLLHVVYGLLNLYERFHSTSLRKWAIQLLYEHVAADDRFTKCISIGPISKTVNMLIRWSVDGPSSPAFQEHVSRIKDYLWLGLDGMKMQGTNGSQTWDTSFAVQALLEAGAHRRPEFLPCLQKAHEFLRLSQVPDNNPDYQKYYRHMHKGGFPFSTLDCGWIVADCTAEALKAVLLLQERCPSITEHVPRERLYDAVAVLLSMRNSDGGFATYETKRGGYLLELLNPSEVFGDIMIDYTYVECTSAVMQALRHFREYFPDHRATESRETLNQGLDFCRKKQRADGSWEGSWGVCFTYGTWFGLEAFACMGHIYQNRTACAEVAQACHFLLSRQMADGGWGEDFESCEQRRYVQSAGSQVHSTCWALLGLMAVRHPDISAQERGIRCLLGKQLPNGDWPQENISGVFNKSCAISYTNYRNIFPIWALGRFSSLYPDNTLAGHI
Assay: The in vivo assay of compound for inhibition of cholesterol biosynthesis was measured on Oxidosqualene-lanosterol cyclase of rat at 5 mg/kg

First: O=C(c1ccc(C(F)(F)F)cc1)N1CCC(=Cc2ccc(C3=NCCO3)cc2)CC1
Second: O=C(c1ccc(Br)cc1)c1ccc(C#CC2(O)CN3CCC2CC3)cc1 (centres undefined)
The inhibition of the first is higher: 98% for the first, 59% for the second.

First: Brc1ccc(SC2CN3CCC2CC3)cc1 (centres undefined)
Second: Brc1cccc(SC2CN3CCC2CC3)c1 (centres undefined)
The inhibition of the first is higher: 47% for the first, under 5% for the second.

First: OC1(C#Cc2ccc(Oc3ccc(Br)cc3)cc2)CN2CCC1CC2 (centres undefined)
Second: OC1(C#Cc2ccc(Sc3ccc(Br)cc3)cc2)CN2CCC1CC2 (centres undefined)
The inhibition of the first is lower: 55% for the first, 79% for the second.

Going from O=S(=O)(c1ccc(Br)cc1)c1ccc(C#CC2(O)CN3CCC2CC3)cc1 (centres undefined) to [O-][S+](c1ccc(Br)cc1)c1ccc(C#CC2(O)CN3CCC2CC3)cc1 (centres undefined), the inhibition falls from 94% to 83%.

Brc1ccccc1SC1CN2CCC1CC2 (centres undefined) gave an inhibition of under 5%.

Target: T1, Lanosterol synthase (Rattus norvegicus)
Assay: The in vivo assay of compound for inhibition of cholesterol biosynthesis was measured on Oxidosqualene-lanosterol cyclase of rat at 5 mg/kg
Type: functional, organism-based
Design: dose 5 mg/kg
Method in brief: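 Female rats (130 ± 20 g) on reverse lighting dosed orally in DMSO/HPMC; tritiated mevalonate (2.5 μCi) given 1 h later, rats killed after another 1 h. Liver extracts run on HPLC with radiodetection; peaks assigned against standard sterol intermediates' retention times; cholesterol synthesis inhibition from peak area, plus intermediate selectivity profile.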

Going from O=C(c1ccc(Cl)cc1)c1ccc(OC2CN3CCC2CC3)cc1 (centres undefined) to O=C(/C=C1\CN2CCC1CC2)c1ccc(C(=O)c2ccc(Br)cc2)cc1, the inhibition falls from 92% to 84%.

Target: T2, Squalene synthase (Rattus norvegicus, UniProt Q02769)
T2 sequence (Q02769 whole entry): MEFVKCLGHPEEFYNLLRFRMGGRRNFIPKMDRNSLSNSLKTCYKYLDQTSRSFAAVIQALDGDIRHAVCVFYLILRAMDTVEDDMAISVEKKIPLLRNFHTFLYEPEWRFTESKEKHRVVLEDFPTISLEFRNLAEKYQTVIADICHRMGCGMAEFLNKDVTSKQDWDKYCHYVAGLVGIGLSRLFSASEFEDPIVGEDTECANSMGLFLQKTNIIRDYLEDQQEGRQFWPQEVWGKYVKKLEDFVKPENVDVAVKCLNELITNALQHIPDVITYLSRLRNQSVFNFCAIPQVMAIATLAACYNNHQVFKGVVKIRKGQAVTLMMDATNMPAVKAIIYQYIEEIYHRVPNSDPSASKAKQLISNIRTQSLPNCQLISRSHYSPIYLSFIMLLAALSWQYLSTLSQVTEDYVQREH
Assay: Compound was measured for the inhibition of rat microsomal squalene synthase enzyme

With C=CCc1cc(CCC(=O)OCC)ccc1C#CC1(O)CN2CCC1CC2 (centres undefined) the pIC50 was 8.22.

Target: T3, Lanosterol synthase (Rattus norvegicus, UniProt P48450)
T3 sequence (P48450 whole entry): T1 sequence (whole entry)
Assay: Inhibition of compound was measured on rat microsomal Oxidosqualene-lanosterol cyclase
Method in brief: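 Rat liver microsomes diluted in 50 mM phosphate buffer pH 7.4 with tween; compounds from DMSO stocks (10^-4 M, serial tenfold dilutions) preincubated with microsomes 10 min at 37 °C, then cold plus radiolabelled oxidosqualene added, 1 h incubation. Stopped with ethanolic KOH, heated 80 °C 2 h, hexane-extracted; inhibition from radiolabelled product.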

OC1(c2ccc(-c3ccccc3)cc2)CN2CCC1CC2 (centres undefined) and C=CCc1cc(CCC(=O)OCC)ccc1C#CC1(O)CN2CCC1CC2 (centres undefined) cannot be ordered by pIC50: under 7.00 for the first, under 7.00 for the second.
